Experimental data from ChEMBL document CHEMBL1154935, “Design, synthesis, evaluation and QSAR analysis of N(1)-substituted norcymserine derivatives as selective butyrylcholinesterase inhibitors” (Bioorg Med Chem Lett, 2010).

Tests used:
[1] = molecular target: T1, Acetylcholinesterase (Mus musculus, UniProt P21836); assay: Inhibition of mouse brain AChE after 1 hr by modified Ellman's colorimetric method
T1 sequence (P21836 whole entry): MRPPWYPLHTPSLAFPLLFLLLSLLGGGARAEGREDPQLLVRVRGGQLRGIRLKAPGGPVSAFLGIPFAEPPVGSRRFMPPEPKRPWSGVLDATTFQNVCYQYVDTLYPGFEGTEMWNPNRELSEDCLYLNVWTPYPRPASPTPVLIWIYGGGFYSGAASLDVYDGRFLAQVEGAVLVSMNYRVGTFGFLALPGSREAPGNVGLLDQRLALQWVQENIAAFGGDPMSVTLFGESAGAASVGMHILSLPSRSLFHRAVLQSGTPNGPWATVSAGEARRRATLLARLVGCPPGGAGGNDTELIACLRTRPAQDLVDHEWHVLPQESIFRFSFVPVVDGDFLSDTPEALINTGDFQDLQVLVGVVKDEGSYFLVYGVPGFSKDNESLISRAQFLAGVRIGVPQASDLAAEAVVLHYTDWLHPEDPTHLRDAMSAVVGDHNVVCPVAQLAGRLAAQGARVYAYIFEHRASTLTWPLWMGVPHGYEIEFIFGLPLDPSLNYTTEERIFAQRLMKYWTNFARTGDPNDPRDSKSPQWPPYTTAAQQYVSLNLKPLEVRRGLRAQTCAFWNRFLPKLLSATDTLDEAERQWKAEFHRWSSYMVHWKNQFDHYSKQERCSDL
How it was run: (§1)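 Enzyme source was a mouse brain extract. Inhibitor was preincubated with enzyme for 1 h at 37 °C, then acetylthiocholine was added together with DTNB. Absorbance at 415 nm was read at 2 min intervals. Activity was taken as percent of the DMSO solvent control. Seven concentrations were tested, and IC50 came from nonlinear regression of a sigmoidal dose-response curve.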

[2] = molecular target: Cholinesterase (Mus musculus, UniProt Q03311); assay: Inhibition of mouse serum BChE after 1 hr by modified Ellman's colorimetric method
Chain of Cholinesterase (Q03311 whole entry): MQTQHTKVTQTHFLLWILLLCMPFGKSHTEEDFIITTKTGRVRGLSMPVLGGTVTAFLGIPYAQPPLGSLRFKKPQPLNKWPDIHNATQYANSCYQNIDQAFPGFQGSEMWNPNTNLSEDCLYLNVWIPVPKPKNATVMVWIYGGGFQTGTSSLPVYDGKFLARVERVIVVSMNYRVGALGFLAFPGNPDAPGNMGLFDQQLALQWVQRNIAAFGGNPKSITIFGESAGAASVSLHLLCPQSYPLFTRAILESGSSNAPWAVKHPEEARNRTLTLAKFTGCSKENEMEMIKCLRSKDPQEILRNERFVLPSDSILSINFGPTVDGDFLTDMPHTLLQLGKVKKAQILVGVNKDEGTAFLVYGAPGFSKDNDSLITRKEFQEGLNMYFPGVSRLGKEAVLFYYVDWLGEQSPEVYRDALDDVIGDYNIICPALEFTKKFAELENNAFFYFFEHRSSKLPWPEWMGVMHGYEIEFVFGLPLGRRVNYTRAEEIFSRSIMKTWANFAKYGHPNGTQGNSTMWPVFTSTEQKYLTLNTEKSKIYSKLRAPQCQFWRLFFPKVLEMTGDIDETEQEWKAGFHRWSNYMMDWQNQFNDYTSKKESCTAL
How it was run: as §1, with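 “serum” for “brain”, “butyrylthiocholine” for “acetylthiocholine”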

## CC(C)c1ccc(NC(=O)Oc2ccc3c(c2)[C@]2(C)CCN(CC(c4ccccc4)c4ccccc4)[C@@H]2N3C)cc1
[1]
  IC50: > 100000 nM
[2]
  IC50: 10000 nM

## CC(C)c1ccc(NC(=O)Oc2ccc3c(c2)[C@]2(C)CCN(C(Cc4ccccc4)c4ccccc4)[C@@H]2N3C)cc1 (stereo not given in full)
[1]
  IC50: > 100000 nM
[2]
  IC50: 15000 nM

## CC(C)c1ccc(NC(=O)Oc2ccc3c(c2)[C@]2(C)CCN(CCc4ccc(Cl)cc4)[C@@H]2N3C)cc1
[1]
  IC50: > 100000 nM
[2]
  IC50: 500 nM

## CC(C)c1ccc(CCN2CC[C@@]3(C)c4cc(OC(=O)Nc5ccc(C(C)C)cc5)ccc4N(C)[C@@H]23)cc1
[1]
  IC50: > 100000 nM
[2]
  IC50: 3300 nM

## CC(C)c1ccc(NC(=O)Oc2ccc3c(c2)[C@]2(C)CCN(CCc4ccc(Cl)cc4Cl)[C@@H]2N3C)cc1
[1]
  IC50: > 100000 nM
[2]
  IC50: 2600 nM

## Cc1ccc(CCN2CC[C@@]3(C)c4cc(OC(=O)Nc5ccc(C(C)C)cc5)ccc4N(C)[C@@H]23)c(C)c1
[1]
  IC50: > 100000 nM
[2]
  IC50: 1100 nM

## CC(C)c1ccc(NC(=O)Oc2ccc3c(c2)[C@]2(C)CCN(CC(C)c4ccccc4)[C@@H]2N3C)cc1 (stereo not given in full)
[1]
  IC50: > 100000 nM
[2]
  IC50: 720 nM

## CC(C)c1ccc(NC(=O)Oc2ccc3c(c2)[C@]2(C)CCN(CCc4ccccn4)[C@@H]2N3C)cc1
[1]
  IC50: 4200 nM
[2]
  IC50: 160 nM

## CC(C)c1ccc(NC(=O)Oc2ccc3c(c2)[C@]2(C)CCN(CCN4CCCCC4)[C@@H]2N3C)cc1
[1]
  IC50: 3500 nM
[2]
  IC50: 170 nM

## CC(C)c1ccc(NC(=O)Oc2ccc3c(c2)[C@]2(C)CCN(CCc4cccnc4)[C@@H]2N3C)cc1
[1]
  IC50: > 100000 nM
[2]
  IC50: 180 nM

## CC(C)c1ccc(NC(=O)Oc2ccc3c(c2)[C@]2(C)CCN(CCc4ccncc4)[C@@H]2N3C)cc1
[1]
  IC50: 23000 nM
[2]
  IC50: 170 nM

## CC(C)c1ccc(NC(=O)Oc2ccc3c(c2)[C@]2(C)CCN(CCCCc4ccccc4)[C@@H]2N3C)cc1
[1]
  IC50: > 100000 nM
[2]
  IC50: 550 nM

## Cc1ccc(CCN2CC[C@@]3(C)c4cc(OC(=O)Nc5ccc(C(C)C)cc5)ccc4N(C)[C@@H]23)cc1
[1]
  IC50: > 100000 nM
[2]
  IC50: 730 nM

## CC(C)c1ccc(NC(=O)Oc2ccc3c(c2)[C@]2(C)CCN(CCCc4ccccc4)[C@@H]2N3C)cc1
[1]
  IC50: > 100000 nM
[2]
  IC50: 510 nM

## CC(C)c1ccc(NC(=O)Oc2ccc3c(c2)[C@]2(C)CCN(CCc4ccc(F)cc4)[C@@H]2N3C)cc1
[1]
  IC50: > 100000 nM
[2]
  IC50: 500 nM

## CC(C)c1ccc(NC(=O)Oc2ccc3c(c2)[C@]2(C)CCN(Cc4ccccc4)[C@@H]2N3C)cc1
[1]
  IC50: > 100000 nM
[2]
  IC50: 510 nM

## CC(C)c1ccc(NC(=O)Oc2ccc3c(c2)[C@]2(C)CCN(C)[C@@H]2N3C)cc1 [4-ISOPROPYLPHENSERINE]
[1]
  IC50: 8400 nM
[2]
  IC50: 240 nM

## CC(C)c1ccc(NC(=O)Oc2ccc3c(c2)[C@]2(C)CCN(CCc4ccccc4)[C@@H]2N3C)cc1 [PHENETHYLCYMSERINE]
[1]
  IC50: > 100000 nM
